According to ChEMBL document CHEMBL1126067, “Inhibitors of cholesterol biosynthesis. 6. trans-6-[2-(2-N-heteroaryl-3,5-disubstituted- pyrazol-4-yl)ethyl/ethenyl]tetrahydro-4-hydroxy-2H-pyran-2-ones” (J Med Chem, 1992):

Experiments:
Rattus norvegicus [1] = test: The compound was tested in vivo for the inhibition of cholesterol biosynthesis in chow-fed rats.; assay type: functional
Procedure, shortened: (§1)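 Acute in vivo cholesterol synthesis (AICS) in normal chow-fed rats. Compounds dosed in DMA/PEG solution, 1.0 mg/kg po unless stated otherwise. Synthesis measured as incorporation of [1-14C]acetate into plasma sterols.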

[2] = biological target: T1, 3-hydroxy-3-methylglutaryl-coenzyme A reductase (Rattus norvegicus) (UniProt P51639); test: Tested in vivo for the inhibition of cholesterol biosynthesis in chow-fed rats at 1.0 mg/kg.; assay type: functional, organism-based; design: dose 1 mg/kg; procedure, shortened: as §1
T1 sequence (whole entry): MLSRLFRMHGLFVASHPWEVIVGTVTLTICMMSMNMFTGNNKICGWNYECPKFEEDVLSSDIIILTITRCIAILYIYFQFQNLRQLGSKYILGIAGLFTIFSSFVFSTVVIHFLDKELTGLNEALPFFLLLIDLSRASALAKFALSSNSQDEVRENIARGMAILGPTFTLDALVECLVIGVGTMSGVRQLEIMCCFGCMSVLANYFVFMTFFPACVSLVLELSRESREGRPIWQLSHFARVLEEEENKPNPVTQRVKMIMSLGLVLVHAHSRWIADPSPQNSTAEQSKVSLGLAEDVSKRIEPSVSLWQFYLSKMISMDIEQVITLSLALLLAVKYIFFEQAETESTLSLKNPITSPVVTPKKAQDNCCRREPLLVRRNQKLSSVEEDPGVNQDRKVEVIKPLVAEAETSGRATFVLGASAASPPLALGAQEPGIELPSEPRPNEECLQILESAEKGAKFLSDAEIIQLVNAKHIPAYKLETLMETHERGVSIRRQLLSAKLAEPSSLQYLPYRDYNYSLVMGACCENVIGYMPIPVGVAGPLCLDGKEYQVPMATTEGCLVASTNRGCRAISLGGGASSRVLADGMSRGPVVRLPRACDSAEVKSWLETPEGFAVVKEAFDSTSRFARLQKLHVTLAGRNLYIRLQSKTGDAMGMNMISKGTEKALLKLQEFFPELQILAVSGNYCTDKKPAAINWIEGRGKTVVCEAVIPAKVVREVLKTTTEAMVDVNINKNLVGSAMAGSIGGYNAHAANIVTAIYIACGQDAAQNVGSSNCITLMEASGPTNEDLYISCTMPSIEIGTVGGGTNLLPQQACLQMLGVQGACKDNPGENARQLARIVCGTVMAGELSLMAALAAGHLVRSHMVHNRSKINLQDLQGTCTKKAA

Rattus norvegicus [3] = test: The compound in lactone form was tested in vivo for the inhibition of cholesterol biosynthesis in chow-fed rats at 1.0 mg/kg.; assay type: functional; procedure, shortened: as §1
Rattus norvegicus [4] = test: The compound was tested in vivo for the inhibition of cholesterol biosynthesis in chow-fed rats at 1.0 mg/kg; assay type: functional; procedure, shortened: as §1
Canis familiaris [5] = test: Hypocholesterolemic activity in Cholestyramine-primed Beagle dogs at dose of 0.1 mg/kg two weeks after.; assay type: functional, Canis lupus familiaris
Procedure, shortened: (§2)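 Beagle dogs pretreated with cholestyramine resin, then given resin plus inhibitor. Plasma cholesterol read after 2 and 4 weeks of drug treatment. Values are mean percent change from pretreatment values within the same group; significance versus untreated controls at p < 0.05.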

Canis familiaris [6] = test: Hypocholesterolemic activity in Cholestyramine-primed Beagle dogs at dose of 1.0 mg/kg two weeks after.; assay type: functional, Canis lupus familiaris; procedure, shortened: as §2
Canis familiaris [7] = test: Hypocholesterolemic activity in Cholestyramine-primed Beagle dogs at dose of 1.0 mg/kg four weeks after.; assay type: functional, Canis lupus familiaris; procedure, shortened: as §2
Canis familiaris [8] = test: Hypocholesterolemic activity in Cholestyramine-primed Beagle dogs at dose of 0.1 mg/kg four weeks after.; assay type: functional, Canis lupus familiaris; procedure, shortened: as §2
Canis familiaris [9] = test: Hypocholesterolemic activity in Cholestyramine-primed Beagle dogs at dose of 0.3 mg/kg four weeks after.; assay type: functional, Canis lupus familiaris; procedure, shortened: as §2
Canis familiaris [10] = test: Hypocholesterolemic activity in Cholestyramine-primed Beagle dogs at dose of 0.3 mg/kg two weeks after.; assay type: functional, Canis lupus familiaris; procedure, shortened: as §2
Rattus norvegicus [11] = test: The compound was tested in vivo for the inhibition of cholesterol biosynthesis in chow-fed rats at 1.0 mg/kg.; assay type: functional; procedure, shortened: as §1
Rattus norvegicus [12] = test: The compound form was tested in vivo for the inhibition of cholesterol biosynthesis in chow-fed rats at 1.0 mg/kg; not determined; assay type: functional; procedure, shortened: as §1

Row | SMILES | inhibition [2] | other results
1 | CC(C)c1nn(-c2cnccn2)c(-c2ccc(F)cc2)c1/C=C/[C@@H](O)C[C@@H](O)CC(=O)[O-].[Na+] | 75% | Inhibition (Rattus norvegicus [1]): 91%
2 | CC(C)c1nn(-c2ccccn2)c(-c2ccc(F)cc2)c1/C=C/[C@@H](O)C[C@@H](O)CC(=O)O | 98% | inhibition in vivo at 1 mg/kg (Rattus norvegicus [3]): 85%
3 | CC(C)c1nn(-c2ccccc2)c(-c2ccc(F)cc2)c1CCC1C[C@@H](O)CC(=O)O1 (some centres undefined) | – | inhibition in vivo at 1 mg/kg (Rattus norvegicus [4]): 54%
4 | CC(C)c1nn(-c2ccc3ccccc3n2)c(-c2ccc(F)cc2)c1/C=C/[C@@H](O)C[C@@H](O)CC(=O)O | 69% | –
5 | CC(C)c1nn(-c2ccc3ccccc3n2)c(-c2ccc(F)cc2)c1/C=C/[C@@H]1C[C@@H](O)CC(=O)O1 | 75% | –
6 | CC(C)c1nn(-c2ccccc2)c(-c2ccc(F)cc2)c1/C=C/[C@@H](O)C[C@@H](O)CC(=O)O | 94% | –
7 | CC(C)c1nn(-c2ccccc2)c(-c2ccc(F)cc2)c1CCC(O)C[C@@H](O)CC(=O)O (some centres undefined) | 72% | –
8 | CC(C)c1nn(-c2ccccn2)c(-c2ccc(F)cc2)c1CCC(O)C[C@@H](O)CC(=O)O (some centres undefined) | 68% | –
9 | CC(C)c1nn(-c2ccccn2)c(-c2ccc(F)cc2)c1CCC1C[C@@H](O)CC(=O)O1 (some centres undefined) | 58% | –
10 | CC(C)c1nn(-c2nc3ccccc3s2)c(-c2ccc(F)cc2)c1/C=C/[C@@H](O)C[C@@H](O)CC(=O)O | 51% | –
11 | CC(C)c1nn(-c2nc3ccccc3s2)c(-c2ccc(F)cc2)c1/C=C/[C@@H]1C[C@@H](O)CC(=O)O1 | 30% | –
12 | O=C(O)C[C@H](O)C[C@H](O)/C=C/c1c(C(F)(F)F)nn(-c2ccccn2)c1-c1ccc(F)cc1 | 81% | –
13 | O=C1C[C@H](O)C[C@@H](/C=C/c2c(C(F)(F)F)nn(-c3ccccn3)c2-c2ccc(F)cc2)O1 | 60% | –
14 | CC(C)c1nn(-c2ccccn2)c(-c2ccc(F)cc2)c1/C=C/[C@@H]1C[C@@H](O)CC(=O)O1 (stereo in doubt; 10a) | 83% | –
15 | CC(C)c1nn(-c2cnccn2)c(-c2ccc(F)cc2)c1/C=C/[C@@H]1C[C@@H](O)CC(=O)O1 (stereo in doubt; 10b) | 80% | –
16 | CC(C)c1nn(-c2ccccn2)c(-c2ccc(F)cc2)c1/C=C/[C@@H]1C[C@@H](O)CC(=O)O1 (stereo in doubt; 20a) [listing 1 of 2 here] | – | Change (Canis familiaris [5]): -20%; Change (Canis familiaris [6]): -44%; Change (Canis familiaris [7]): -50%; Change (Canis familiaris [8]): -16%; Change (Canis familiaris [9]): -32%; Change (Canis familiaris [10]): -31%
17 | CC(C)c1nn(-c2ccccn2)c(-c2ccc(F)cc2)c1/C=C/[C@@H]1C[C@@H](O)CC(=O)O1 (stereo in doubt; 20a) [listing 2 of 2 here] | 93% | –
18 | CC(C)c1nn(-c2cnccn2)c(-c2ccc(F)cc2)c1/C=C/[C@@H]1C[C@@H](O)CC(=O)O1 (stereo in doubt; 20b) | 92% | –
19 | CC[C@H](C)C(=O)O[C@H]1C[C@@H](C)C=C2C=C[C@H](C)[C@H](CC[C@@H]3C[C@@H](O)CC(=O)O3)[C@H]21 [LOVASTATIN] | – | Change (Canis familiaris [5]): -7%; Change (Canis familiaris [6]): -25%; inhibition in vivo at 1 mg/kg (Rattus norvegicus [11]): 64%; Change (Canis familiaris [7]): -17%; Change (Canis familiaris [8]): -1%; Change (Canis familiaris [9]): -2%; Change (Canis familiaris [10]): -10%
20 | CC[C@H](C)C(=O)O[C@H]1C[C@H](O)C=C2C=C[C@H](C)[C@H](CC[C@@H](O)C[C@@H](O)CC(=O)O)[C@H]21 [PRAVASTATIN] | 48% | inhibition in vivo at 1 mg/kg (Rattus norvegicus [12]): 48%
